Test system: PC-3
Experiment: Inhibition of prostate cancer (PC-3) cell proliferation
Format: functional, cell-based
Conditions: Homo sapiens
Procedure, shortened: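 PC-3 cells, 8000/well, grown in RPMI 1640 with 10% FBS at 37 °C, 5% CO2. Exposed to the test agent in 10% FBS-supplemented RPMI 1640 for 48 h in six replicates. MTT at 0.5 mg/mL then added for 2 h at 37 °C, reduced dye dissolved in DMSO, absorbance read at 570 nm. IC50 taken from cell viability.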

Row | SMILES | IC50
1 | COc1cc2nc(N3CCN(S(=O)(=O)c4cc(F)c(Cl)c(C(=O)O)c4)CC3)nc(N)c2cc1OC | 56 µM
2 | COc1cc2nc(N3CCN(S(=O)(=O)c4ccc(S(C)(=O)=O)cc4)CC3)nc(N)c2cc1OC | 17 µM
3 | COc1cc2nc(N3CCN(S(=O)(=O)c4ccc(OC(F)(F)F)cc4)CC3)nc(N)c2cc1OC | 25 µM
4 | CCCOc1cc2nc(N3CCN(S(=O)(=O)c4ccc(-c5ccccc5)cc4)CC3)nc(N)c2cc1OCCC | 2.5 µM
5 | COc1cc2nc(N3CCN(S(=O)(=O)c4ccc(-c5cc6ccccc6c6ccccc56)cc4)CC3)nc(N)c2cc1OC | 5.2 µM
6 | COc1cc2nc(N3CCN(S(=O)(=O)c4cc(C(=O)O)c(Cl)cc4Cl)CC3)nc(N)c2cc1OC | 52 µM
7 | COc1cc2nc(N3CCN(S(=O)(=O)c4ccc(-c5ccc(C(C)(C)C)cc5)cc4)CC3)nc(N)c2cc1OC | 10 µM
8 | C=CCOc1cc2nc(N3CCN(S(=O)(=O)c4ccc(-c5ccccc5)cc4)CC3)nc(N)c2cc1OCC=C | 3.3 µM
9 | COc1cc2nc(N3CCN(S(=O)(=O)c4c(C(C)C)cc(C(C)C)cc4C(C)C)CC3)nc(N)c2cc1OC | 24 µM
10 | COc1cc2nc(N3CCN(S(=O)(=O)c4ccc(-c5ccc(C(F)(F)F)cc5)cc4)CC3)nc(N)c2cc1OC | 3.3 µM
11 | COc1cc2nc(N3CCN(S(=O)(=O)c4cccc5c(N(C)C)cccc45)CC3)nc(N)c2cc1OC | 29 µM
12 | COc1cc2nc(N3CCN(S(=O)(=O)c4ccc(C(F)(F)F)cc4)CC3)nc(N)c2cc1OC | 27 µM
13 | CCCCOc1cc2nc(N3CCN(S(=O)(=O)c4ccc(-c5ccccc5)cc4)CC3)nc(N)c2cc1OCCCC | 3.5 µM
14 | COc1cc2nc(N3CCN(S(=O)(=O)c4ccc(-c5ccc(S(C)(=O)=O)cc5)cc4)CC3)nc(N)c2cc1OC | 7.2 µM
15 | CC(C)Oc1cc2nc(N3CCN(S(=O)(=O)c4ccc(-c5ccccc5)cc4)CC3)nc(N)c2cc1OC(C)C | 24 µM
16 | COc1cc2nc(N3CCN(S(=O)(=O)c4ccc(-c5ccccc5)cc4)CC3)nc(N)c2cc1OC | 4.2 µM
17 | COc1cc2nc(N3CCN(S(=O)(=O)c4ccc(-c5ccc(C)cc5)cc4)CC3)nc(N)c2cc1OC | 3.4 µM
18 | COc1cc2nc(N3CCN(S(=O)(=O)c4ccc(C(C)(C)C)cc4)CC3)nc(N)c2cc1OC | 4.1 µM
19 | CCCCc1ccc(-c2ccc(S(=O)(=O)N3CCN(c4nc(N)c5cc(OC)c(OC)cc5n4)CC3)cc2)cc1 | 3.4 µM

Next, values leading:

Row | IC50 | SMILES
20 | 71 µM | COc1ccc(C(=O)N2CCN(c3nc(N)c4cc(OC)c(OC)cc4n3)CC2)cc1OC
21 | 30 µM | COc1cc2nc(N3CCN(S(=O)(=O)c4ccc(C)cc4)CC3)nc(N)c2cc1OC
22 | 23 µM | COc1cc2nc(N3CCN(S(=O)(=O)c4ccc(Cl)cc4)CC3)nc(N)c2cc1OC
23 | 47 µM | COc1cc2nc(N3CCN(C(=O)c4ccc(C(C)(C)C)cc4)CC3)nc(N)c2cc1OC
24 | > 100 µM | COc1cc2nc(N3CCN(C(=O)c4ccc(C(F)(F)F)cc4)CC3)nc(N)c2cc1OC
25 | 25 µM | COc1cc2nc(N3CCN(S(=O)(=O)c4ccc(Cl)s4)CC3)nc(N)c2cc1OC
26 | 14 µM | COc1cc2nc(N3CCN(S(=O)(=O)c4cccc5ccccc45)CC3)nc(N)c2cc1OC
27 | 15 µM | COc1cc2nc(N3CCN(S(=O)(=O)c4ccc5ccccc5c4)CC3)nc(N)c2cc1OC
28 | 45 µM | COc1cc2nc(N3CCN(C(=O)C4COc5ccccc5O4)CC3)nc(N)c2cc1OC (stereo not given) [DOXAZOSIN]
29 | 39 µM | COc1ccc(S(=O)(=O)N2CCN(c3nc(N)c4cc(OC)c(OC)cc4n3)CC2)cc1
30 | 67 µM | COc1cc2nc(N3CCN(S(=O)(=O)c4ccc(N)cc4N)CC3)nc(N)c2cc1OC
31 | 82 µM | COc1cc2nc(N3CCN(C(=O)c4cccc(C#N)c4)CC3)nc(N)c2cc1OC
32 | 63 µM | COc1cc2nc(N3CCN(C(=O)OCc4ccccc4)CC3)nc(N)c2cc1OC
33 | 36 µM | COc1cc2nc(N3CCN(S(=O)(=O)c4ccc([N+](=O)[O-])cc4)CC3)nc(N)c2cc1OC
34 | 75 µM | COc1cc2nc(N3CCN(C(=O)c4ccc([N+](=O)[O-])cc4)CC3)nc(N)c2cc1OC
35 | 59 µM | COc1cc2nc(N3CCN(C(=O)c4cccc5ccccc45)CC3)nc(N)c2cc1OC
36 | 32 µM | COc1cc2nc(N3CCN(S(=O)(=O)c4cccc([N+](=O)[O-])c4)CC3)nc(N)c2cc1OC
37 | 60 µM | COc1cc2nc(N3CCN(S(=O)(=O)c4cc(Cl)ccc4Cl)CC3)nc(N)c2cc1OC
38 | 68 µM | COc1cc2nc(N3CCN(C(=O)c4ccc(C#N)cc4)CC3)nc(N)c2cc1OC
39 | 35 µM | COc1cc2nc(N3CCN(S(=O)(=O)c4ccccc4[N+](=O)[O-])CC3)nc(N)c2cc1OC
40 | 53 µM | COc1cc2nc(N3CCN(S(=O)(=O)c4ccc(C(=O)O)cc4)CC3)nc(N)c2cc1OC
41 | > 100 µM | COc1cc2nc(N3CCN(C(=O)c4ccc(N)cc4)CC3)nc(N)c2cc1OC
42 | 60 µM | COc1cc2nc(N3CCN(C(=O)c4ccc(Cl)cc4)CC3)nc(N)c2cc1OC
43 | 53 µM | COc1cc2nc(N3CCN(S(=O)(=O)c4cccc(C(=O)O)c4)CC3)nc(N)c2cc1OC
44 | 20 µM | COc1cc2nc(N3CCN(S(=O)(=O)c4ccc(Br)cc4)CC3)nc(N)c2cc1OC
45 | 15 µM | COc1cc2nc(N3CCN(S(=O)(=O)c4ccc(I)cc4)CC3)nc(N)c2cc1OC

From ChEMBL document CHEMBL1138687, “Pharmacological exploitation of the alpha1-adrenoreceptor antagonist doxazosin to develop a novel class of antitumor agents that block intracellular protein kinase B/Akt activation” (J Med Chem, 2004)
